ChEMBL document CHEMBL4177758, “Rational Drug Design of Topically Administered Caspase 1 Inhibitors for the Treatment of Inflammatory Acne” (J Med Chem, 2018)
≈ marks a conversion by molar mass, not a printed value. Calls of active or inactive are those of the source. The rule behind the calls is not given here.

Assays:
Caspase-1 [1] = target: T1, Caspase-1 (Homo sapiens, UniProt P29466); test: Inhibition of human recombinant caspase-1 using AC-WEHD-AMC as substrate at 20 times Km after 20 mins by fluorescence assay
T1 sequence (P29466 whole entry): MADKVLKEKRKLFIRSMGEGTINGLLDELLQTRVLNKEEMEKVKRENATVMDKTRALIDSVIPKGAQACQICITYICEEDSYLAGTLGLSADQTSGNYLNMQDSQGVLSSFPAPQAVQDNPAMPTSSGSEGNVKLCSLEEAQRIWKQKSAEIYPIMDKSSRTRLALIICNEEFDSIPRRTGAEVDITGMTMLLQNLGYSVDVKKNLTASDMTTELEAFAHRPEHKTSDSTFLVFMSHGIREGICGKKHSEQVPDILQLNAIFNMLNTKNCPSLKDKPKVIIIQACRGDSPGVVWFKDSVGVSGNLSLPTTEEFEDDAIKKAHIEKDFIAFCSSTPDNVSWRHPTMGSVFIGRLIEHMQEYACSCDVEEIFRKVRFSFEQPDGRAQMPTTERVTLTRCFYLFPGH
Method in brief: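 Human recombinant caspase-1 in pH 7.4 HEPES buffer (100 mM NaCl, 0.1% CHAPS, 1 mM EDTA, 10% glycerol, 10 mM DTT) with Ac-WEHD-AMC at 200 μM final. Compounds tested at 10 000–0.04 nM in 1% DMSO. Enzyme level is set to convert under 20% of substrate in 20 min at room temperature. Free AMC read at ex 340/em 450 nm; IC50 from a four-parameter logistic fit.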

Caspase-1 [2] = target: T1, Caspase-1; test: Inhibition of human recombinant caspase-1 using AC-WEHD-AMC as substrate at Km after 20 mins by fluorescence assay
[3] = Intrinsic clearance in NHEK cells assessed per 10^6 cells; format: ADME, cell-based; details: human
Caspase-1 [4] = target: T1, Caspase-1; test: Inhibition of caspase-1 in human THP1 cells assessed as decrease in LPS-induced IL-1beta secretion after overnight incubation by sandwich immunoassay; format: cell-based
[5] = Lipophilicity, log D of the compound at pH 6.5 by chromatographic method; format: physicochemical; details: buffer
Method in brief: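 Chromatographic lipophilicity at pH 6.5, converted to ChromLogD = CHI × 0.0857 − 2.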

[6] = Solubility of the compound in PG/EtOH solution; format: physicochemical
[7] = Chemical stability in 96% ethanol assessed as parent compound recovery at 23 degC after 3 months; format: physicochemical; details: read-out: Drug recovery
Method in brief: (§1)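 Compounds bearing the aspartyl aldehyde warhead are held in 96% ethanol at 23 °C and assayed as percent of parent compound recovered. Readings taken after 4 weeks are projected to 12 weeks with best-fit kinetic-order equations. Tautomers and potential stereoisomers are counted as parent.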

[8] = Aqueous solubility of the compound in pH 7.4 buffered water after 24 hrs; format: physicochemical
Method in brief: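 Semi-thermodynamic protocol: a mixture made from a 10 mM DMSO stock is diluted into pH 7.4 buffered water and stirred 24 h before the concentration is measured.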

Caspase-1 (Homo sapiens) [9] = target: T2, Caspase-1 (Homo sapiens) (UniProt P29466); test: Reversible inhibition of human recombinant caspase-1 using AC-WEHD-AMC as substrate at 10 times IC50 preincubated for 1 hr followed by 100 fold dilution with substrate measured for 2 hrs by fluorescence assay
T2 sequence (whole entry): T1 sequence (P29466 whole entry)
Method in brief: (§2)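 Jump dilution using the caspase-1 assay reagents. A 100X enzyme solution is preincubated 1 h with inhibitor at its IC90 (1% DMSO), then diluted 100-fold into Ac-WEHD-AMC at Km. AMC formation is recorded continuously for 2 h. The progress-curve slope is normalized to the DMSO control: about 90% indicates reversible, about 10% pseudo-irreversible.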

Caspase-1 (Homo sapiens) [10] = target: T2, Caspase-1 (Homo sapiens); test: Pseudoirreversible inhibition of human recombinant caspase-1 using AC-WEHD-AMC as substrate at 10 times IC50 preincubated for 1 hr followed by 100 fold dilution with substrate measured for 2 hrs by fluorescence assay; method in brief: as §2
[11] = Intrinsic clearance in human epidermal keratinocyte S9 fraction assessed per mg of protein; format: ADME
[12] = Phototoxicity in NHEK assessed as decrease in cell viability after 24 hrs in presence of UV light by neutral red uptake assay; details: human
Method in brief: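 Keratinocyte neutral red uptake assay adapted from the OECD 432 3T3 NRU test. Cells are irradiated with a simulated daily UV dose of 6 J/cm², and viability is read after 24 h exposure to compound.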

[13] = Chemical stability in 96% ethanol assessed as parent compound recovery at 23 degC after 84 days; format: physicochemical; details: read-out: Drug recovery; method in brief: as §1

| SMILES | IC50 (Caspase-1 [1]) | IC50 (Caspase-1 [2]; read-out: pIC50 (converted)) | IC50 (Caspase-1 [4]) | chromatographic logD [5] | solubility at 24 h [8] | also measured |
| --- | --- | --- | --- | --- | --- | --- |
| C[C@@H](C(=O)N[C@H]1CC(=O)OC1O)N1C(=O)CCC(NC(=O)c2ccc3ccccc3c2)C1=O (some centres undefined) | 1.26 to 10 µM | 1000 to 10000 nM | – | – | – | – |
| CC(C)n1cc(NC(=O)c2ccc(Nc3cnc4ccccc4n3)cc2)c(=O)n(C2(C(=O)N[C@H]3CC(=O)OC3O)CC2)c1=O (some centres undefined) | – | – | 27 nM | 2.4 | 87 µM (≈ 52.2 µg/mL) | IC50 (Caspase-1 [2]; read-out: IC50): 4.7 nM; solubility [6]: 25 mM (≈ 15000 µg/mL) |
| O=C1C[C@H](NC(=O)[C@@H]2CC[C@@H]3CCCC[C@H](NC(=O)c4nccc5ccccc45)C(=O)N32)C(O)O1 (some centres undefined) | – | – | – | – | – | pseudo-irreversible inhibition (qualitative call) (Caspase-1 (Homo sapiens) [10]): Active |
| CC(C)N(NC(=O)c1ccc2ccccc2c1)C(=O)C1CCCC[C@H]1C(=O)N[C@H]1CC(=O)OC1O (some centres undefined) | 1.58 to 10 µM | 251 to 10000 nM | – | – | – | – |
| CC(C)[C@H](NC(=O)c1ccc2ccccc2c1)c1ccc(C(=O)N[C@H]2CC(=O)OC2O)cn1 (some centres undefined) | > 10 µM | 1260 nM | – | – | – | – |
| C[C@@H](C(=O)N[C@H]1CC(=O)OC1O)N1C(=O)CC(NC(=O)c2ccc3ccccc3c2)C1=O (some centres undefined) | 1.26 to 10 µM | 1000 to 10000 nM | – | – | – | – |
| C[C@@H](C(=O)N[C@H]1CC(=O)O[C@@H]1O)N1C(=O)CCC(NC(=O)c2ccc3ccccc3c2)C1=O (some centres undefined) | – | – | – | – | – | pseudo-irreversible inhibition (qualitative call) (Caspase-1 (Homo sapiens) [10]): Active |
| C[C@@H](C(=O)N[C@H]1CC(=O)OC1O)N1C(=O)C[C@H](NC(=O)c2ccc3ccccc3c2)C1=O (some centres undefined) | – | – | – | – | – | pseudo-irreversible inhibition (qualitative call) (Caspase-1 (Homo sapiens) [10]): Active |
| CC(C)n1cc(NC(=O)c2ccc(Nc3cnc4ccccc4n3)cc2)c(=O)n(CC(=O)N[C@H]2CC(=O)OC2O)c1=O (some centres undefined) | – | – | 53 nM | 2.3 | 8.3 µM (≈ 4.76 µg/mL) | IC50 (Caspase-1 [2]; read-out: IC50): 3 nM; solubility [6]: 5.2 mM (≈ 2980 µg/mL) |
| Cc1cnc(Nc2ccc(C(=O)Nc3cn(C)c(=O)n(C(C)C(=O)N[C@H]4CC(=O)OC4O)c3=O)cc2)cn1 (some centres undefined) | – | 39.8 nM | – | – | – | – |
| CC(C)N(NC(=O)c1ccc2ccccc2c1)C(=O)C1CNC[C@H]1C(=O)N[C@H]1CC(=O)OC1O (some centres undefined) | 1.58 to 10 µM | 251 to 10000 nM | – | – | – | – |
| CC(C)N(NC(=O)c1cccc(Oc2ccccc2)c1)C(=O)[C@@H]1CCCC[C@H]1C(=O)N[C@H]1CC(=O)OC1O (some centres undefined) | – | – | – | – | – | reversible inhibition call (jump dilution) (Caspase-1 (Homo sapiens) [9]): Active |
| CC(C(=O)N[C@H]1CC(=O)OC1O)n1c(=O)c(NC(=O)c2ccc(Nc3cnc4ccccc4n3)cc2)cn(C)c1=O (some centres undefined) | 0.0316 µM | – | 48 nM | 1.9 | 96 µM (≈ 53.7 µg/mL) | IC50 (Caspase-1 [2]; read-out: IC50): 5.6 nM; solubility [6]: 0.89 mM (≈ 498 µg/mL) |
| CC(C)N(NC(=O)c1nccc2ccccc12)C(=O)[C@@H]1CCCC[C@H]1C(=O)N[C@H]1CC(=O)OC1O (some centres undefined) | – | – | – | – | – | reversible inhibition call (jump dilution) (Caspase-1 (Homo sapiens) [9]): Active |
| CC(C)[C@H](NC(=O)c1ccc2ccccc2c1)C(=O)N1C2CCC(O)(CC2)C1C(=O)N[C@H]1CC(=O)OC1O (some centres undefined) | 0.1 µM | 15.8 nM | – | – | – | – |
| CC(C)N(NC(=O)c1ccc2ccccc2c1)C(=O)[C@@H]1CCCC[C@H]1C(=O)N[C@H]1CC(=O)OC1O (some centres undefined) | – | – | – | – | – | reversible inhibition call (jump dilution) (Caspase-1 (Homo sapiens) [9]): Active |
| CC(C)[C@H](NC(=O)[C@H](Cc1ccc(O)cc1)NC(=O)OCc1ccccc1)C(=O)N[C@@H](C)C(=O)N[C@@H](CC(=O)O)C(=O)CF | – | – | – | – | – | pseudo-irreversible inhibition (qualitative call) (Caspase-1 (Homo sapiens) [10]): Active |
| C[C@@H](C(=O)N[C@H]1CC(=O)OC1O)N1C(=O)NC(NC(=O)c2ccc3ccccc3c2)C1=O (some centres undefined) | 1.26 to 10 µM | 1000 to 10000 nM | – | – | – | – |
| CC(C)N(NC(=O)c1ccc2ccccc2c1)C(=O)C1CCC[C@H]1C(=O)N[C@H]1CC(=O)OC1O (some centres undefined) | 1.58 to 10 µM | 251 to 10000 nM | – | – | – | – |
| O=C1C[C@H](NC(=O)[C@@H]2C[C@@H]3CN2C(=O)[C@@H](NC(=O)c2ccc4ccccc4c2)CCCCO3)C(O)O1 (some centres undefined) | > 10 µM | 5010 nM | – | – | – | – |

The next lines start with results.

| IC50 (Caspase-1 [1]) | IC50 (Caspase-1 [2]; read-out: pIC50 (converted)) | IC50 (Caspase-1 [4]) | chromatographic logD [5] | solubility at 24 h [8] | SMILES | also measured |
| --- | --- | --- | --- | --- | --- | --- |
| – | – | 66 nM | 3.5 | 72 µM (≈ 42.2 µg/mL) | Cc1cc(Nc2ccc3ccccc3c2)ccc1C(=O)Nc1cn(C(C)C)c(=O)n(CC(=O)N[C@H]2CC(=O)OC2O)c1=O (some centres undefined) | CL [3]: 3.9 uL/min/10^6 cells; solubility [6]: 51 mM (≈ 29900 µg/mL); remaining at 2191.5 h [7]: 85% |
| 7.94 µM | 501 nM | – | – | – | CC(C(=O)N[C@H]1CC(=O)OC1O)n1c(=O)c(NC(=O)c2ccc3ccccc3c2)cn(C)c1=O (some centres undefined) | reversible inhibition call (jump dilution) (Caspase-1 (Homo sapiens) [9]): Active |
| – | – | 23 nM | 3.5 | 66 µM (≈ 39.4 µg/mL) | CC(C)n1cc(NC(=O)c2ccc(Nc3ccc4ccccc4c3)cc2)c(=O)n(C2(C(=O)N[C@H]3CC(=O)OC3O)CC2)c1=O (some centres undefined) | CL [3]: 2.1 uL/min/10^6 cells; CL [11]: < 0.82 uL/min/mg protein; solubility [6]: 31 mM (≈ 18500 µg/mL); remaining at 2191.5 h [7]: 99% |
| – | – | 50 nM | 2.4 | 86 µM (≈ 50.5 µg/mL) | CC(C)n1cc(NC(=O)c2ccc(Nc3cnc4ccccc4n3)cc2)c(=O)n(C(C)C(=O)N[C@H]2CC(=O)OC2O)c1=O (some centres undefined) | IC50 (Caspase-1 [2]; read-out: IC50): 5.6 nM; solubility [6]: 11 mM (≈ 6460 µg/mL) |
| – | – | 76 nM | 4 | – | CCC(C(=O)N[C@H]1CC(=O)OC1O)n1c(=O)c(NC(=O)c2ccc(Nc3ccc4ccccc4c3)cc2C)cn(C(C)C)c1=O (some centres undefined) | remaining at 2191.5 h [7]: 72% |
| – | – | 200 nM | 4.5 | 2 µM (≈ 1.23 µg/mL) | CCC(C(=O)N[C@H]1CC(=O)OC1O)n1c(=O)c(NC(=O)c2ncc(Nc3ccc4ccccc4c3)cc2C)cn(C(C)C)c1=O (some centres undefined) | CL [3]: 7.7 uL/min/10^6 cells; Activity [12]: Toxic; CL [11]: 2 uL/min/mg protein; solubility [6]: 49 mM (≈ 30100 µg/mL); remaining at 2191.5 h [7]: 100% |
| – | – | 210 nM | 3.8 | 42 µM (≈ 26.4 µg/mL) | CCC(C(=O)N[C@H]1CC(=O)OC(O)C1)n1c(=O)c(NC(=O)c2ccc(Nc3ccc4ccccc4c3)cc2C)cn(C(C)C)c1=O (some centres undefined) | CL [3]: 13 uL/min/10^6 cells; CL [11]: 2.9 uL/min/mg protein; remaining at 2191.5 h [7]: 84% |
| – | – | 360 nM | 3.4 | 63 µM (≈ 39.4 µg/mL) | Cc1cc(Nc2ccc3ccccc3c2)ccc1C(=O)Nc1cn(C(C)C)c(=O)n(C2(C(=O)N[C@H]3CC(=O)OC(O)C3)CC2)c1=O (some centres undefined) | Activity [12]: Non-Toxic; remaining at 2016 h [13]: 88%; CL [11]: 3.5 uL/min/mg protein |
| – | – | 140 nM | 3.2 | 52 µM (≈ 29.7 µg/mL) | CC(C)n1cc(NC(=O)c2ccc(Nc3ccc4ccccc4c3)cc2)c(=O)n(CC(=O)N[C@H]2CC(=O)OC2O)c1=O (some centres undefined) | Activity [12]: Toxic; IC50 (Caspase-1 [2]; read-out: IC50): 21 nM; CL [11]: < 0.82 uL/min/mg protein; solubility [6]: 36 mM (≈ 20600 µg/mL); remaining at 2191.5 h [7]: 82% |
